Data: ChEMBL document CHEMBL1177802, “Novel semicarbazones based 2,5-disubstituted-1,3,4-oxadiazoles: one more step towards establishing four binding site pharmacophoric model hypothesis for anticonvulsant activity” (Bioorg Med Chem Lett, 2010)
Calls of active or inactive are those of the source.

Assays:
Rattus norvegicus [1] = experiment: Increase in GABA level in Wistar rat medulla oblangata assessed per mg of tissue at 30 mg/kg, ip after 2 hrs; assay type: functional, Medulla oblongata; settings: route intraperitoneal
Procedure, shortened: (§1)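 Rats dosed ip, killed by decapitation 2 h after dosing. Midbrain, medulla oblongata and cerebellum were each placed separately in ice-cold 80% ethanol and processed for GABA by a previously reported method. GABA was expressed per 100 mg tissue. Values are the mean ± SEM of six rats, compared with an untreated control group.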

Rattus norvegicus [2] = experiment: Increase in GABA level in Wistar rat midbrain assessed per mg of tissue at 30 mg/kg, ip after 2 hrs; assay type: functional; settings: route intraperitoneal
Rattus norvegicus [3] = experiment: Increase in GABA level in Wistar rat cerebellum assessed per mg of tissue at 30 mg/kg, ip after 2 hrs; assay type: functional; settings: route intraperitoneal; procedure, shortened: as §1
Mus musculus [4] = experiment: Anticonvulsant activity against maximal electroshock-induced seizures in ip dosed Swiss albino mouse assessed as minimum effective dose after 4 hrs; assay type: functional; settings: read-out: MED
Procedure, shortened: (§2)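 Mice; compounds given ip at 30, 100 and 300 mg/kg and tested in the maximal electroshock seizure model at 0.5 and 4.0 h after dosing. Read-out is the minimal dose giving protection in half or more of the animals. Absence of activity is judged at the 300 mg/kg maximum.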

Rattus norvegicus [5] = experiment: Anticonvulsant activity against maximal electroshock-induced seizures in Wistar rat at 30 mg/kg, po after 1 hr; assay type: functional, organism-based; set-up: dose 30 mg/kg
Procedure, shortened: (§3)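 Rats dosed orally at 30 mg/kg; maximal electroshock protection scored at 0.25, 0.5, 1, 2 and 4 h. Result is given as the number of protected rats out of four.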

Rattus norvegicus [6] = experiment: Neurotoxicity in Wistar rat at 30 mg/kg, po after 0.5 hrs; assay type: toxicity, organism-based; set-up: dose 30 mg/kg, route oral; settings: in vivo
Procedure, shortened: (§4)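 Oral dosing in rats at 30 mg/kg, neurotoxicity (rotorod) scored at 0.25, 0.5, 1, 2 and 4 h post-administration. Counts are out of four rats per time point.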

Rattus norvegicus [7] = experiment: Increase in GABA level in Wistar rat cerebellum assessed per mg of tissue at 100 mg/kg, ip after 2 hrs; assay type: functional; settings: route intraperitoneal
Procedure, shortened: (§5)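 Rats given 100 mg/kg ip and killed by decapitation 2 h later. Midbrain, medulla oblongata and cerebellum are placed separately in ice-cold 80% ethanol and processed for GABA, expressed per 100 mg tissue. Reference drug clobazam is given at 30 mg/kg ip. Values are mean ± SEM of six rats.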

Mus musculus [8] = experiment: Neurotoxicity in Swiss albino mouse at 300 mg/kg, ip after 4 hrs; assay type: toxicity, organism-based; set-up: dose 300 mg/kg, route intraperitoneal; settings: in vivo
Procedure, shortened: (§6)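 Acute neurotoxicity by rotorod test in mice given 30, 100 and 300 mg/kg ip, assessed 0.5 and 4.0 h after dosing. Reported as the minimal dose producing the effect in half or more of the animals. Absence of activity is judged at the 300 mg/kg maximum.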

Rattus norvegicus [9] = experiment: Anticonvulsant activity against subcutaneous strychnine-induced seizures in Wistar rat at 300 mg/kg, ip after 0.5 hrs; assay type: functional, organism-based; set-up: dose 300 mg/kg
Procedure, shortened: (§7)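 Rats; subcutaneous strychnine-induced seizure model with compounds given intraperitoneally at 30, 100 and 300 mg/kg. Activity is checked at 0.5 h and 4.0 h and recorded as the minimal dose active in at least half of the animals. Absence of activity is judged at the 300 mg/kg maximum.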

Mus musculus [10] = experiment: Anticonvulsant activity against subcutaneous pentylenetetrazole-induced seizures in Swiss albino mouse at 300 mg/kg, ip after 0.5 hrs; assay type: functional, organism-based; set-up: dose 300 mg/kg
Procedure, shortened: (§8)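 Mice; subcutaneous pentylenetetrazole seizure screen after ip dosing at 30, 100 and 300 mg/kg, read 0.5 and 4.0 h post-dose. Scored as the lowest dose protecting at least half of the animals. Absence of activity is judged at the 300 mg/kg maximum.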

Rattus norvegicus [11] = experiment: Increase in GABA level in Wistar rat medulla oblangata assessed per mg of tissue at 100 mg/kg, ip after 2 hrs; assay type: functional, Medulla oblongata; settings: route intraperitoneal; procedure, shortened: as §5
Mus musculus [12] = experiment: Anticonvulsant activity against maximal electroshock-induced seizures in ip dosed Swiss albino mouse assessed as minimum effective dose after 0.5 hrs; assay type: functional; settings: read-out: MED; procedure, shortened: as §2
Rattus norvegicus [13] = experiment: Anticonvulsant activity against subcutaneous strychnine-induced seizures in ip dosed Wistar rat assessed as minimum effective dose after 4 hrs; assay type: functional; settings: read-out: MED; procedure, shortened: as §7
Rattus norvegicus [14] = experiment: Anticonvulsant activity against maximal electroshock-induced seizures in Wistar rat at 30 mg/kg, po after 0.25 hrs; assay type: functional, organism-based; set-up: dose 30 mg/kg; procedure, shortened: as §3
Rattus norvegicus [15] = experiment: Neurotoxicity in Wistar rat at 30 mg/kg, po after 4 hrs; assay type: toxicity, organism-based; set-up: dose 30 mg/kg, route oral; settings: in vivo; procedure, shortened: as §4
Rattus norvegicus [16] = experiment: Anticonvulsant activity against maximal electroshock-induced seizures in Wistar rat at 30 mg/kg, po after 2 hrs; assay type: functional, organism-based; set-up: dose 30 mg/kg; procedure, shortened: as §3
Rattus norvegicus [17] = experiment: Neurotoxicity in Wistar rat at 30 mg/kg, po after 0.25 hrs; assay type: toxicity, organism-based; set-up: dose 30 mg/kg, route oral; settings: in vivo; procedure, shortened: as §4
Mus musculus [18] = experiment: Neurotoxicity in Swiss albino mouse at 300 mg/kg, ip after 0.5 hrs; assay type: toxicity, organism-based; set-up: dose 300 mg/kg, route intraperitoneal; settings: in vivo; procedure, shortened: as §6
Mus musculus [19] = experiment: Anticonvulsant activity against subcutaneous pentylenetetrazole-induced seizures in ip dosed Swiss albino mouse assessed as minimum effective dose after 4 hrs; assay type: functional; settings: read-out: MED; procedure, shortened: as §8
Rattus norvegicus [20] = experiment: Increase in GABA level in Wistar rat midbrain assessed per mg of tissue at 100 mg/kg, ip after 2 hrs; assay type: functional; settings: route intraperitoneal; procedure, shortened: as §5
Rattus norvegicus [21] = experiment: Neurotoxicity in Wistar rat at 30 mg/kg, po after 1 hr; assay type: toxicity, organism-based; set-up: dose 30 mg/kg, route oral; settings: in vivo; procedure, shortened: as §4
Mus musculus [22] = experiment: Anticonvulsant activity against subcutaneous pentylenetetrazole-induced seizures in Swiss albino mouse at 300 mg/kg, ip after 4 hrs; assay type: functional, organism-based; set-up: dose 300 mg/kg; procedure, shortened: as §8
Mus musculus [23] = experiment: Neurotoxicity in ip dosed Swiss albino mouse assessed as minimum dose required to cause toxicity after 4 hrs; assay type: organism-based; settings: in vivo; procedure, shortened: as §6
Rattus norvegicus [24] = experiment: Anticonvulsant activity against maximal electroshock-induced seizures in Wistar rat at 30 mg/kg, po after 0.5 hrs; assay type: functional, organism-based; set-up: dose 30 mg/kg; procedure, shortened: as §3
Mus musculus [25] = experiment: Neurotoxicity in ip dosed Swiss albino mouse assessed as minimum dose required to cause toxicity after 0.5 hrs; assay type: organism-based; settings: in vivo; procedure, shortened: as §6
Rattus norvegicus [26] = experiment: Neurotoxicity in Wistar rat at 30 mg/kg, po after 2 hrs; assay type: toxicity, organism-based; set-up: dose 30 mg/kg, route oral; settings: in vivo; procedure, shortened: as §4
Rattus norvegicus [27] = experiment: Anticonvulsant activity against subcutaneous strychnine-induced seizures in ip dosed Wistar rat assessed as minimum effective dose after 0.5 hrs; assay type: functional; settings: read-out: MED
Procedure, shortened: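 Rats given 30, 100 or 300 mg/kg ip and challenged with subcutaneous strychnine. Protection was read at 0.5 and 4.0 h after dosing. The value is the minimal dose that gave activity in half or more of the animals; no activity at 300 mg/kg was the highest-dose cut-off.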

Mus musculus [28] = experiment: Anticonvulsant activity against subcutaneous pentylenetetrazole-induced seizures in ip dosed Swiss albino mouse assessed as minimum effective dose after 0.5 hrs; assay type: functional; settings: read-out: MED; procedure, shortened: as §8

SMILES	minimal effective dose (Mus musculus [4]) [mg/kg]	Activity (Rattus norvegicus [5])	Activity (Rattus norvegicus [6])	Activity (Rattus norvegicus [7]) [µg]	Activity (Mus musculus [8])	MED (Rattus norvegicus [9])	MED (Mus musculus [10])	Activity (Rattus norvegicus [11]) [µg]	minimal effective dose (Mus musculus [12]) [mg/kg]	minimal effective dose (Rattus norvegicus [13]) [mg/kg]	Activity (Rattus norvegicus [14])	Activity (Rattus norvegicus [15])	Activity (Rattus norvegicus [16])	Activity (Rattus norvegicus [17])	Activity (Mus musculus [18])	minimal effective dose (Mus musculus [19]) [mg/kg]	Activity (Rattus norvegicus [20]) [µg]	Activity (Rattus norvegicus [21])	Activity (Rattus norvegicus [24])	Activity (Rattus norvegicus [26])	other results
CN1C(=O)CC(=O)N(c2ccccc2)c2cc(Cl)ccc21 [CLOBAZAM]																					Activity (Rattus norvegicus [1]): 47.53 µg; Activity (Rattus norvegicus [2]): 69.51 µg; Activity (Rattus norvegicus [3]): 35.44 µg
C/C(=N/NC(=O)Nc1nnc(COc2ccc3ccccc3c2)o1)c1ccc([N+](=O)[O-])cc1	300	inactive	Non-toxic	27.56	Non-toxic	inactive	inactive	40.42	100	300	inactive	Non-toxic	inactive	Non-toxic	Non-toxic	300	45.5	Non-toxic			
O=C(N/N=C\c1ccc(O)cc1)Nc1nnc(COc2ccc3ccccc3c2)o1	300		Non-toxic	28.53			inactive	35.48	100	300	inactive		inactive	Non-toxic			53.77	Non-toxic	inactive	Non-toxic	MED (Mus musculus [22]): inactive; Activity (Mus musculus [23]): 100 mg/kg; Activity (Mus musculus [25]): 100 mg/kg; minimal effective dose (Rattus norvegicus [27]): 100 mg/kg
O=C(N/N=C(/c1ccccc1)c1ccc([N+](=O)[O-])cc1)Nc1nnc(COc2ccc3ccccc3c2)o1	300	inactive	Non-toxic	29.75	Non-toxic	inactive		46.62	100	300	inactive	Non-toxic	inactive	Non-toxic	Non-toxic	300	67.72	Non-toxic	inactive	Non-toxic	minimal effective dose (Mus musculus [28]): 100 mg/kg
